# Screen size: about 370,000 compounds; about 2,000 (0.54%) were called active. Only a selection was taken, and actives are over-represented in it overall. A number with no mark means an inactive call.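 The calls were made as follows: active = inhibition exceeding the mean over every tested compound plus 3 SD (cut at about 30% in these data); inactive = the rest.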
# Biological target: (Lyso)-N-acylphosphatidylethanolamine lipase (Mus musculus) (UniProt Q8VD66)
# Assay: ABHD4 inhibitors, primary screen, biochemical, fluorescence polarization, mouse (AID 720543);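 also: 0% = plate median of compound wells and 100% = S159A mutant with DMSO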
# Details: purified mABHD4, FP-Rh probe fluorescence polarization; at 8.92 µM; hits give high values
# Outline: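 Test system: mouse ABHD4 enzyme, wild type. Reagent: FP-Rh fluorescent activity-based probe, added after compound pre-incubation. Timing: pre-incubation 45 min, probe exposure 60 min, at 25 °C. Technique: FP readout, ex 525 nm / em 598 nm. Benchmarks: high control S159A mutant with DMSO, low control median of compound wells.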
# Chain of (Lyso)-N-acylphosphatidylethanolamine lipase (Mus musculus) (Q8VD66 whole entry, looked up): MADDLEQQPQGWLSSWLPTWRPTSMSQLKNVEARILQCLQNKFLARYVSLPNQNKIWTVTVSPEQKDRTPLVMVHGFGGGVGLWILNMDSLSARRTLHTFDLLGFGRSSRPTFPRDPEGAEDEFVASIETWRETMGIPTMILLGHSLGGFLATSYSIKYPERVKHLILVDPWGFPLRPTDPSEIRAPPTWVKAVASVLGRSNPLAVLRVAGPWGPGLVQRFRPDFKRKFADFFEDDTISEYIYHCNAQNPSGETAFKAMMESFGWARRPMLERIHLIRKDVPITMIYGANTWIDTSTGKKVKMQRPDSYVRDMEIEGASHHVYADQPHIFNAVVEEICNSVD
row,Compound,inhibition
1,Oc1ccc(CNc2ccccc2O)cc1,37.8% (active)
2,COc1ccccc1C1=Nc2cccc3cccc(c23)N1,56.6% (active)
3,Cc1ccc(-c2nc(C3CCCN(S(=O)(=O)c4ccc(Br)s4)C3)no2)cc1 (stereo unspecified),7.38%
4,O=c1ccc2c(-c3ccccc3S(=O)(=O)O)c3ccc(O)c(O)c3oc-2c1O,34% (active)
5,CN(C)c1ccc(N/C=C/C(=O)C(F)(F)F)cc1,49.4% (active)
6,COc1ccc(-n2c(SCC(=O)NC3CCCC3)nnc2-c2ccncc2)cc1,3.8%
7,CCc1ccccc1NC(=S)Nc1cc(OC)c(NC(=O)C(C)C)cc1OC,33.4% (active)
8,CCCCCCCCNS(=O)(=O)/C=C/c1cc(C)ccc1CNC(=O)OC(C)(C)C,-4.09%
9,Cc1cc(C)cc(NC(=O)N2CCC(N(C)CCC(C)C)CC2)c1,-1.26%
10,NC(N)=N/N=C/c1ccc(OCc2ccc(Cl)cc2Cl)cc1,31.7% (active)
11,COc1cccc2c(C)c(C(=O)O)[nH]c12,35.9% (active)
12,O=C(CSc1nnc(-c2cccc(Cl)c2)n1Cc1ccco1)Nc1ccc(OCc2ccccc2)cc1,4.02%
13,CC1CCN(c2ccc(C(=O)Nc3nnc(C4CC4)s3)cc2[N+](=O)[O-])CC1,2.94%
14,COc1ccccc1-c1n[nH]nc1C1=CC(=O)CC(C)(C)C1,-5.54%
15,Cc1cc(C)nc(NC(=S)N2CCN(c3ccc(C(F)(F)F)cn3)CC2)c1,8.35%
16,Cc1ccc2c(C)c(C(=O)N(C)CCC3CCCCO3)oc2c1C (stereo unspecified),2.89%
17,O=C(NCc1cccs1)C1CCCN(S(=O)(=O)c2ccc([N+](=O)[O-])cc2)C1 (stereo unspecified),4.68%
18,C=C1c2c(Cl)ccc(O)c2C(O)=C2C(=O)[C@]3(O)C(O)=C(C(N)=O)C(=O)[C@@H](N(C)C)[C@@H]3[C@@H](O)C12 (stereo partly specified),69.7% (active)
19,CO[C@@H]1CN(C)C(=O)c2cc(NC(=O)C3CC3)ccc2OC[C@H](C)N(C(=O)CN2CCOCC2)C[C@@H]1C,-0.34%
20,CCOC(=O)C[C@H]1c2ccc(C(F)(F)F)cc2S(=O)(=O)N1c1ccccc1,-6.24%
21,CN(C)CC(=O)N[C@@H]1C[C@@H]2O[C@H](CO)CC[C@@H]2O[C@@H]1CCc1ccc(C#Cc2ccccc2)cc1,3.38%
22,Nc1[nH]c(C(=O)c2ccccc2)c(-c2ccc(Cl)cc2Cl)c1C(=O)c1ccccc1,-1.34%

row,Compound,inhibition
1,Cc1ccc(C)c(NC(=O)CCS(=O)(=O)c2ccccc2)c1,-4.18%
2,COC(=O)[C@]12C[C@H](CC(=O)NCCc3ccccc3OC)C(=O)N(Cc3ccco3)C1=C[C@H](C(C)C)O[C@@H]2C1CC1,-4.62%
3,O=C(NCc1ccccc1)[C@@H]1CCCN1C(=O)[C@@H](NS(=O)(=O)c1ccc(F)cc1F)C1CCCCC1,-7.63%
4,CC/C(=C(/c1ccccc1)c1ccc(OCC[N+](C)(C)C)cc1)c1ccccc1,30% (active)
5,O=Nc1c(O)cc(O)c2ccccc12,55.7% (active)
6,CCOC(=O)C1Nc2ccc(C(F)(F)F)cc2C2C=CCC12 (stereo unspecified),41.8% (active)
7,COc1ccccc1Cc1c(-c2ccc(Cl)cc2)nc2ccc(Cl)cn12,-4.24%
8,CC1CN(C(=O)c2cccc(NS(=O)(=O)c3ccc(Br)cc3)c2)CC(C)O1 (stereo unspecified),3.29%
9,C/C(=N\NC(=O)CNC(=O)C(c1ccccc1)c1ccccc1)c1ccc(C)cc1,0.45%
10,Nc1ncnc2c1ncn2[C@@H]1O[C@H](CNS(=O)(=O)c2ccc(-c3ccno3)s2)[C@@H](O)[C@H]1O,-3.46%
11,c1coc(CCNc2ncnc3ccc(-c4ccc5c(c4)OCO5)cc23)c1,-22.8%
12,COC(=O)c1cccc(Cn2ccc3ccc(-c4ccc5ccn(C(=O)c6ccccc6C)c5c4)cc32)c1,1.96%
13,Cc1nccc(-c2ccc(-n3c(C)ccc3C)cc2)n1,-7.18%
14,Fc1ccc2nc(COCc3nc4ccc(F)cc4[nH]3)[nH]c2c1,-7.17%
15,Cc1ccc(S(=O)(=O)N2CCOCC2)cc1NC(=O)c1ccncc1,-3.76%
16,O=C1CCC([N+](=O)[O-])C(c2ccccc2Br)N1 (stereo unspecified),-0.46%
17,Cc1ccccc1NC(=O)CSc1ccc2nnc(-c3ccccn3)n2n1,5.22%
18,Cc1ccc(OCCOCCOc2ccc(Br)cc2/C=N\NC(=O)c2ccncc2)cc1,-84.8%
19,O=C(Nc1ccccc1[N+](=O)[O-])C1C(c2ccccc2)=C1c1ccccc1,-0.35%
20,CC1CN(Cc2nc3c(c(=O)n(C)c(=O)n3C)n2Cc2cccc(Cl)c2)CC(C)O1 (stereo unspecified),4.39%
21,Clc1ccccc1CSc1nnc(-c2ccco2)c(-c2ccco2)n1,38.9% (active)
22,COc1cc(/C=C/C(=O)n2cnc3ccccc32)cc(OC)c1OC,-5.44%

row,Compound,inhibition
1,OC(c1ccccc1)(c1ccccc1)C1CCN(CCCOc2ccc(-c3ccsc3)cc2)CC1,13.8%
2,Cc1oc2cc(Br)c(O)c(Br)c2c1C(=O)c1ccccc1,44.9% (active)
3,CC(C)(C)c1ccc(S(=O)(=O)NC(=O)C2(C)CCN2C(=O)CC2CC2)cc1 (stereo unspecified),-2.61%
4,CC(=O)Nc1ccc(NC(=O)c2ccc3c(c2)C(=O)N(c2ccccc2C)C3=O)cc1,-1.82%
5,O=c1c2ccccc2ccc2ccc(P(=O)(O)O)cc12,12%
6,Cc1cccc(N2CCN(Cc3nc(C4CC4)no3)CC2)n1,53.8% (active)
7,Nc1[nH]c(C(=O)c2ccccc2)c(-c2ccc(Br)cc2)c1C(=O)NC1CC1,1.95%
8,COc1ccc(Br)cc1CN(C)CC(=O)Nc1cc(Cl)cc(Cl)c1,6.47%
9,Clc1ccc2nc(CSc3ccccc3)cn2c1,0.19%
10,O=C1CC(c2ccccc2)C(c2ccccc2)=NN1 (stereo unspecified),-2.08%
11,Cc1ccc(S(=O)(=O)N(C)C)cc1NC(=O)c1n[nH]c(=O)c2ccccc12,-9.11%
12,O=C1C=CC(=O)N1c1ccc(N2CCCCC2)cc1,40.5% (active)
13,O=C(CSc1nnc(-c2ccccn2)n1-c1ccc(Cl)cc1)Nc1ccccc1-c1ccccc1,-9.15%
14,CCOC(=O)C1CCN(C(=O)C(C)(C)NC(=O)Nc2ccc(F)c(F)c2)CC1,-6.47%
15,COC(=O)C1=C(C(=O)OC)C2C=C(C(C)C)C1C(=O)C2(C)O (stereo unspecified),-1.36%
16,CN(CCO)c1cccc2c1S(=O)(=O)N(Cc1cn(Cc3ccc(C(F)(F)F)cc3)nn1)Cc1ccccc1O2,1.41%
17,CCOC(=O)CSc1nnc(CNC(=O)c2ccco2)n1-c1ccc(F)cc1,0.65%
18,Cc1nc2ccc(C(=O)N3CCN(C(=O)C(C)(C)C)CC3)cc2n1C1CCCC1,-2.14%
19,CCOC(=O)Cn1c2c(n(-c3ccc(F)cc3)c1=O)C=C(c1ccccc1)[C@@H](C)C(C(=O)N(C)C1CCCCC1)=C2,34.2% (active)
20,C=C(C)C1CC23C(=O)C4(C(=O)c5ccccc5)C[C@@]5(C)CCC(CC2C1(C)C)(C4=O)C35OC (stereo partly specified),-1.09%
21,Cc1ccc(S(=O)(=O)N(C)C)cc1NC(=O)COC(=O)C1COc2ccccc2O1 (stereo unspecified),-2.17%
22,O=C1CC[C@@]23CCCN2C(=O)CCC[C@H]3[C@H]1Cc1ccccc1,-0.8%

row,Compound,inhibition
1,CCOC(=O)C1CCN(C(=O)c2oc3ccc(S(=O)(=O)N4CCCCCC4)cc3c2C)CC1,6.37%
2,COCc1cccc(-c2csc(C(O)c3ccc(F)cc3)n2)c1 (stereo unspecified),-6.65%
3,COc1ccc(Cc2nc3ccc(C(=O)N4CCC(N(C)C)C4)cc3o2)cc1 (stereo unspecified),-2.59%
4,CC(C)CNC(=O)OCc1cn(Cc2ccc(F)cc2)nn1,-1.25%
5,C[C@@H](NC(=O)c1ccccc1OCC(=O)Nc1ccc(I)cc1)C(=O)N(C)Cc1ccccc1,-28.4%
6,Cc1cccnc1C(NC(=O)C1CCN(Cc2ccc(Cl)c(Cl)c2)CC1)c1ccc(Cl)cc1 (stereo unspecified),-1.83%
7,C[C@H]1[C@H](NC(=O)c2cccc(N(C)C)c2)CC[C@@]23CCCN2C(=O)CCC[C@@H]13,4.02%
8,CCC1(C)Cc2c(sc3nnn(CC(=O)Nc4ccc(Cl)cc4)c(=O)c23)CO1 (stereo unspecified),-18.9%
9,O=C(C1CCCO1)N1CCN(S(=O)(=O)c2ccc(Br)cc2)CC1 (stereo unspecified),1.47%
10,Oc1ccc(/C=N/Nc2ccc(C(F)(F)F)cn2)cc1O,36.2% (active)
11,COC(=O)c1ccc(COc2cc([N+](=O)[O-])cc3cccnc23)cc1,6.05%
12,O=C(CN(Cc1ccc(Br)cc1)S(=O)(=O)c1ccccc1)NCc1ccncc1,-0.4%
13,COc1cc(/C(=C/c2ccccc2)c2ccccc2)c2c(c1)oc1ccccc12,-1.7%
14,CCOC(=O)[C@]12CCCC3=C1N(CCC3)C(=O)[C@@H](CC(=O)NCc1cccs1)C2,-5.06%
15,Nc1ccc2nc3c(=O)[nH]c(=S)[nH]c3nc2c1,53.6% (active)
16,COC(CNC(=O)[C@H](Cc1ccccc1)NC1(C(=O)NC2CCCCC2)CCCCC1)OC,3.57%
17,Cc1ccc(NS(=O)(=O)c2ccc3c(c2)n(C)c(=O)c(=O)n3C)c(C)c1,-1.8%
18,O=C(COc1ccc(Cl)cc1)NCCSc1ccccc1,-6.3%
19,O=C(NC(=S)Nc1ccc(Cl)c(C(=O)O)c1)c1cncc(Br)c1,-0.66%
20,O=C(CCCc1ccccc1)NCc1ccccc1,-1.11%

# — PubChem BioAssay AID720543 (The Scripps Research Institute Molecular Screening Center, 2013)
